Assay results published in ChEMBL document CHEMBL2429784, “Withanolide-based steroids from the cultured soft coral Sinularia brassica” (2013).
pEC50: −log10 of the molar value.

Assays:
Type in all cases: functional
Conditions in all cases: read-out: ED50 (the source's name)
MOLT-4 = assay: Cytotoxicity against human MOLT4 cells by Alamar blue assay
Procedure, shortened: (§1)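 Cell lines from ATCC. Growth inhibition measured by Alamar Blue read-out. ED50 reported as mean ± SEM of triplicate determinations; inactivity cutoff set at ED50 > 10 μM. 5-Fluorouracil run as positive control.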

HT-29 = assay: Cytotoxicity against human HT-29 cells by Alamar blue assay; procedure, shortened: as §1
P388 = assay: Cytotoxicity against mouse P388 cells by Alamar blue assay; procedure, shortened: as §1
K562 = assay: Cytotoxicity against human K562 cells by Alamar blue assay; procedure, shortened: as §1

Row | SMILES | pEC50 (MOLT-4) | pEC50 (HT-29) | pEC50 (P388) | pEC50 (K562)
1 | C[C@@H]1[C@H]([C@H]2OC(=O)[C@H](C)[C@H]2C)O[C@H]2C[C@H]3[C@@H]4CCC5=CC(=O)C=C[C@]5(C)[C@H]4CC[C@]3(C)[C@@H]12 | 5.32 | 5.32 | 5.04 | 
2 | O=c1[nH]cc(F)c(=O)[nH]1 [FLUOROURACIL] | 5.11 | 5.11 | 5.21 | 4.68
3 | C[C@H]1[C@H]2[C@H](C[C@H]3[C@@H]4CCC5=CC(=O)C=C[C@]5(C)[C@H]4CC[C@]23C)O[C@@]2(OC(=O)[C@@H](C)[C@H]2C)[C@H]1O | 5.00 | 5.12 |  | 
4 | C[C@@H]1[C@H]([C@H]2OC(=O)[C@@H](C)[C@H]2C)O[C@H]2C[C@H]3[C@@H]4CCC5=CC(=O)C=C[C@]5(C)[C@H]4CC[C@]3(C)[C@@H]12 |  |  |  | 5.06
